From ChEMBL document CHEMBL1157214, “Anti-HIV agents 45(1) and antitumor agents 205.(2) two new sesquiterpenes, leitneridanins A and B, and the cytotoxic and anti-HIV principles from Leitneria floridana” (J Nat Prod, 2000)
Converted amounts (≈) assume the structure as drawn.

Legend:
[1] = Therapeutic index, ratio of IC50 for human H9 cells to EC50 for HIV; type: cell-based; conditions: read-out: Ratio IC50/EC50
[2] = system: H9; assay: Growth inhibition of human H9 cells; type: cell-based
[3] = system: KB; assay: Cytotoxicity against human KB cells after 3 days by SRB assay; type: functional; conditions: 72 h, read-out: ED50 (the source's name)
Method in brief: (§1)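 Human tumour lines from the Lineberger Comprehensive Cancer Center (UNC-CH). Selected samples were then run over a dose range in triplicate for three days. Growth was read by SRB absorbance at 562 nm. ED50 is the concentration giving a 50% fall in absorbance versus untreated cells.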

[4] = system: CAKI-1; assay: Cytotoxicity against human CAKI1 cells after 3 days by SRB assay; type: functional; conditions: CAKI-1, 72 h, read-out: ED50 (the source's name); method in brief: as §1
[5] = system: HCT-8; assay: Cytotoxicity against human HCT8 cells after 3 days by SRB assay; type: functional; conditions: HCT-8, 72 h, read-out: ED50 (the source's name); method in brief: as §1
[6] = system: MCF7; assay: Cytotoxicity against human MCF7 cells after 3 days by SRB assay; type: functional; conditions: MCF7, 72 h, read-out: ED50 (the source's name); method in brief: as §1
[7] = system: A549; assay: Cytotoxicity against human A549 cells after 3 days by SRB assay; type: functional; conditions: A549, 72 h, read-out: ED50 (the source's name); method in brief: as §1
[8] = system: SK-MEL-2; assay: Cytotoxicity against human SK-MEL-2 cells after 3 days by SRB assay; type: functional; conditions: for EC50: Homo sapiens, SK-MEL-2, 72 h, read-out: ED50 (the source's name)
[9] = system: Human immunodeficiency virus; assay: Inhibition of HIV replication in human H9 cells; type: functional, organism-based; conditions: Human immunodeficiency virus 1, H9

SMILES | selectivity ratio [1] | IC50 [2] | EC50 [3] | EC50 [4] | EC50 [5] | EC50 [6] | EC50 [7] | inhibition (INH) [8] | EC50 [8] | EC50 [9]
COc1cnc2ccc(=O)n3c4ccccc4c1c23 | > 391 | > 100 µg/mL | 3.6 µg/mL (≈ 14.4 µM) | 3.6 µg/mL (≈ 14.4 µM) | 3.6 µg/mL (≈ 14.4 µM) | 13.5 µg/mL (≈ 53.9 µM) | 4.3 µg/mL (≈ 17.2 µM) | 46% | > 20 µg/mL | 0.256 µg/mL (≈ 1.02 µM)
COc1cc2nccc3c4ccccc4n(c1=O)c23 [5-METHOXYCANTHINONE] |  |  | 2.9 µg/mL (≈ 11.6 µM) | 4.4 µg/mL (≈ 17.6 µM) | 2.5 µg/mL (≈ 9.99 µM) | 5 µg/mL (≈ 20 µM) | 3.1 µg/mL (≈ 12.4 µM) |  | 17 µg/mL (≈ 67.9 µM) | 
CC[C@](C)(OC(C)=O)C(=O)O[C@H]1C(=O)O[C@@H]2C[C@H]3C(C)=CC(=O)[C@@H](O)[C@]3(C)[C@H]3[C@@H](O)[C@H](O)[C@@]4(C)OC[C@]32[C@@H]14 [QUASSIMARIN] |  |  | 0.06 µg/mL (≈ 0.112 µM) | 0.05 µg/mL (≈ 0.0932 µM) | 0.012 µg/mL (≈ 0.0224 µM) | 0.006 µg/mL (≈ 0.0112 µM) | 0.03 µg/mL (≈ 0.0559 µM) |  | 0.05 µg/mL (≈ 0.0932 µM) | 
CC[C@@H](C)C(=O)O[C@H]1C(=O)O[C@@H]2C[C@H]3C(C)=CC(=O)[C@@H](O)[C@]3(C)[C@H]3[C@@H](O)[C@H](O)[C@]4(C)OC[C@]32[C@@H]14 [SIMALIKALACTONE D] |  |  | 0.018 µg/mL (≈ 0.0376 µM) | 0.26 µg/mL (≈ 0.543 µM) | 0.013 µg/mL (≈ 0.0272 µM) | 0.014 µg/mL (≈ 0.0293 µM) | 0.04 µg/mL (≈ 0.0836 µM) |  | 0.13 µg/mL (≈ 0.272 µM) | 
